Tests used:
Mus musculus [1] = assay: Antiobesity activity in B6.V/J ob/ob mouse assessed as change in brain weight at 50 mg/kg, po bid measured after 14 days (reference value: 0.340 +/- 0.017 g); format: functional
Mus musculus [2] = assay: Antiobesity activity in B6.V/J ob/ob mouse assessed as inhibition of food intake at 12.5 mg/kg, ip measured up to 6 hrs relative to vehicle-treated control; format: functional; details: route intraperitoneal
Outline: (§1)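 Male mice were acclimated 1 week at 23 ± 3 °C and 50 ± 20% humidity, then fasted 24 h. They were dosed once intraperitoneally with vehicle or compound: 50 mg/kg in C57BL/6, or 12.5, 25 or 50 mg/kg in B6.V-Lep^ob/J. Food intake was measured at 2, 6 and 12 h versus vehicle control.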

[3] = target: T1, Alpha-2A adrenergic receptor (Homo sapiens, UniProt P08913); assay: Binding affinity to adrenergic alpha2A receptor (unknown origin)
T1 sequence (P08913 whole entry): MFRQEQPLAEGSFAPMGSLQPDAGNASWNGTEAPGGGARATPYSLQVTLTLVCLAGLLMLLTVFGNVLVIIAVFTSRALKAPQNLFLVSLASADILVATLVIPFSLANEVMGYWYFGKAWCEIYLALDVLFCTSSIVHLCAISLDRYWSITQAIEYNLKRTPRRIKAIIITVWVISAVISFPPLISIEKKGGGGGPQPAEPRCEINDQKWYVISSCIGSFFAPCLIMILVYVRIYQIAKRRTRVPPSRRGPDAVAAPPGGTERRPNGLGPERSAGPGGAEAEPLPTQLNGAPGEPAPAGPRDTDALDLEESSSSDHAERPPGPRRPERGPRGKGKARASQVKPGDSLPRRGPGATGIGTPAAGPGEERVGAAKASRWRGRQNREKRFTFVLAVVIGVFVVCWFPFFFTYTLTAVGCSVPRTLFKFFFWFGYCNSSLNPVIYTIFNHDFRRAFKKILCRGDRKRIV

Mus musculus [4] = assay: Antiobesity activity in B6.V/J ob/ob mouse assessed as change in thymus weight at 25 mg/kg, po bid measured after 14 days (reference value: 0.029 +/- 0.006 g); format: functional
Mus musculus [5] = assay: Antiobesity activity in B6.V/J ob/ob mouse assessed as change in heart weight at 25 mg/kg, po bid measured after 14 days (reference value: 0.150 +/- 0.003 g); format: functional
[6] = Cmax in Sprague-Dawley rat at 10 mg/kg, po; format: ADME, organism-based; set-up: dose 10 mg/kg, route oral; details: in vivo
Outline: (§2)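 Rats fasted 12 h, then dosed orally by gavage or by bolus tail-vein injection at 2 ml/kg. Compound given as a 5 mg/ml solution in N-methyl-2-pyrrolidone/Tween 80/water (1:2:7). Samples taken at various times (n = 5) and stored at −70 °C. Plasma deproteinized with acetonitrile containing carbamazepine internal standard, then quantified by LC-MS/MS.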

Mus musculus [7] = assay: Toxicity in B6.V/J ob/ob mouse assessed as mortality at 50 mg/kg, po bid measured after 14 days; format: organism-based; set-up: dose 50 mg/kg, route oral; details: in vivo, 336 h
Mus musculus [8] = assay: Antiobesity activity in B6.V/J ob/ob mouse assessed as change in lung weight at 25 mg/kg, po bid measured after 14 days (reference value: 0.143 +/- 0.013 g); format: functional
Mus musculus [9] = assay: Antiobesity activity in B6.V/J ob/ob mouse assessed as inhibition of body weight gain at 12.5 mg/kg, ip measured after 12 hrs relative to vehicle-treated control; format: functional; details: route intraperitoneal
[10] = target: 5-hydroxytryptamine receptor 2B (Homo sapiens, UniProt P41595); assay: Displacement of […] from human recombinant 5HT-2B receptor
Mus musculus [11] = assay: Antiobesity activity in B6.V/J ob/ob mouse assessed as inhibition of food intake at 12.5 mg/kg, ip measured up to 12 hrs relative to vehicle-treated control; format: functional; details: route intraperitoneal; outline: as §1
Homo sapiens = organism: Homo sapiens; assay: Selectivity ratio of IC50 for human recombinant 5HT-2B receptor to IC50 for human recombinant 5HT-2C receptor
Mus musculus [12] = assay: Antiobesity activity in B6.V/J ob/ob mouse assessed as change in brain weight at 5 mg/kg, po bid measured after 14 days (reference value: 0.340 +/- 0.017 g); format: functional
Mus musculus [13] = assay: Antiobesity activity in B6.V/J ob/ob mouse assessed as change in lung weight at 5 mg/kg, po bid measured after 14 days (reference value: 0.143 +/- 0.013 g); format: functional
Mus musculus [14] = assay: Antiobesity activity in B6.V/J ob/ob mouse assessed as change in lung weight at 50 mg/kg, po bid measured after 14 days (reference value: 0.143 +/- 0.013 g); format: functional
Mus musculus [15] = assay: Antiobesity activity in B6.V/J ob/ob mouse assessed as change in kidney weight at 50 mg/kg, po bid measured after 14 days (reference value: 0.339 +/- 0.009 g); format: functional
Mus musculus [16] = assay: Antiobesity activity in B6.V/J ob/ob mouse assessed as change in thymus weight at 5 mg/kg, po bid measured after 14 days (reference value: 0.029 +/- 0.006 g); format: functional
Mus musculus [17] = assay: Antiobesity activity in C57BL/6 mouse assessed as inhibition of body weight gain at 50 mg/kg, po qd measured after 14 days relative to vehicle-treated control; format: functional; details: C57BL/6, 336 h
[18] = AUC (0 to infinity) in Sprague-Dawley rat at 10 mg/kg, iv; format: ADME, organism-based; set-up: time infinity, dose 10 mg/kg, route intravenous; details: plasma
Mus musculus [19] = assay: Antiobesity activity in B6.V/J ob/ob mouse assessed as inhibition of food intake at 50 mg/kg, ip measured up to 6 hrs relative to vehicle-treated control; format: functional; details: route intraperitoneal; outline: as §1
Mus musculus [20] = assay: Antiobesity activity in B6.V/J ob/ob mouse assessed as change in gonadal adipose tissue weight at 5 mg/kg, po bid measured after 14 days (reference value: 3.599 +/- 0.155 g); format: functional
[21] = Clearance in Sprague-Dawley rat at 10 mg/kg, iv; format: ADME, organism-based; set-up: dose 10 mg/kg, route intravenous; details: in vivo; outline: as §2
[22] = Drug excretion in Sprague-Dawley rat at 10 mg/kg, po; format: ADME, organism-based; set-up: dose 10 mg/kg, route oral; details: in vivo, read-out: Ae; outline: as §2
[23] = Apparent volume of distribution at steady state in Sprague-Dawley rat at 10 mg/kg, iv; format: ADME, organism-based; set-up: dose 10 mg/kg, route intravenous; details: in vivo, read-out: Vdss(app); outline: as §2
Mus musculus [24] = assay: Antiobesity activity in C57BL/6 mouse assessed as inhibition of body weight gain at 50 mg/kg, ip measured after 2 to 12 hrs relative to vehicle-treated control; format: functional; details: C57BL/6, ip, route intraperitoneal
Mus musculus [25] = assay: Antiobesity activity in B6.V/J ob/ob mouse assessed as inhibition of food intake at 25 mg/kg, po bid measured after 14 days relative to vehicle-treated control; format: functional; details: 336 h
[26] = Oral bioavailability in Sprague-Dawley rat at 10 mg/kg; format: ADME, organism-based; details: in vivo; outline: as §2
Mus musculus [27] = assay: Antiobesity activity in B6.V/J ob/ob mouse assessed as change in liver weight at 5 mg/kg, po bid measured after 14 days (reference value: 3.396 +/- 0.162 g); format: functional
Mus musculus [28] = assay: Antiobesity activity in B6.V/J ob/ob mouse assessed as change in heart weight at 5 mg/kg, po bid measured after 14 days (reference value: 0.150 +/- 0.003 g); format: functional

Sequence of 5-hydroxytryptamine receptor 2B (P41595 whole entry): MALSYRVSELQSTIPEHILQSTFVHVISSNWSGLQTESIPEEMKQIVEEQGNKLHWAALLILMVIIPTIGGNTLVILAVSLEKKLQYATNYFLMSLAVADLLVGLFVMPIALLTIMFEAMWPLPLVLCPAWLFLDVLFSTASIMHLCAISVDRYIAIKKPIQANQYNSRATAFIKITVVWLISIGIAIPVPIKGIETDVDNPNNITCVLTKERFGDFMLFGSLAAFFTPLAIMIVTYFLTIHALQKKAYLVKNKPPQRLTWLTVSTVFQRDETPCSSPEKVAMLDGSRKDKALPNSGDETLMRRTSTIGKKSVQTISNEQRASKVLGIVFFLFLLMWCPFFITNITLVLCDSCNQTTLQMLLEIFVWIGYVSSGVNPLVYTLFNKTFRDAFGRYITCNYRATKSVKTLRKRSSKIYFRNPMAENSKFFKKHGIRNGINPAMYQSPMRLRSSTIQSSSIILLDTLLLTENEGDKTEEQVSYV

Cl.Clc1cccc(Nc2nc(Cc3ccccc3)nc3c2CCNCC3)c1
Activity (Mus musculus [1]): 0.36 g | inhibition in vivo at 12.5 mg/kg (Mus musculus [2]): 71% | IC50 [3]: > 10000 nM | Activity (Mus musculus [4]): 0.034 g | Activity (Mus musculus [5]): 0.143 g | Cmax [6]: 70 ng/mL | Activity (Mus musculus [7]): Toxic | Activity (Mus musculus [8]): 0.154 g | inhibition in vivo at 12.5 mg/kg (Mus musculus [9]): 24.9% | IC50 [10]: 32 nM | inhibition in vivo at 12.5 mg/kg (Mus musculus [11]): 47.8% | Ratio IC50 (Homo sapiens): 8.1 | Activity (Mus musculus [12]): 0.344 g | Activity (Mus musculus [13]): 0.124 g | Activity (Mus musculus [14]): 0.14 g | Activity (Mus musculus [15]): 0.35 g | Activity (Mus musculus [16]): 0.033 g | inhibition in vivo at 50 mg/kg (Mus musculus [17]): 18.8% | AUC(0-inf) [18]: 1910 ng·h/mL | inhibition in vivo at 50 mg/kg (Mus musculus [19]): 98.6% | Activity (Mus musculus [20]): 3.776 g | clearance [21]: 97.2 mL/min/kg | dose excreted [22]: 0.03% | Vd [23]: 17 L/kg | inhibition in vivo at 50 mg/kg (Mus musculus [24]): 84.8% | inhibition in vivo at 25 mg/kg (Mus musculus [25]): 15.2% | bioavailability [26]: 55.1% | Activity (Mus musculus [27]): 3.394 g | Activity (Mus musculus [28]): 0.163 g

From ChEMBL document CHEMBL2390866, “Novel pyrimidoazepine analogs as serotonin 5-HT(2A) and 5-HT(2C) receptor ligands for the treatment of obesity” (Eur J Med Chem, 2013)
